Data: PMC2193282 (The Journal of Experimental Medicine, 2000)

Tested on: epidermal Langerhans cells
Assay: Langerhans cell migration assay
Format: in vivo, BALB/c mice
Details: 24 h after topical application of 0.5% DNFB on ear (Fig. 5 A)
Procedure, shortened: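 Ears were harvested 24 h later. Epidermal sheets were separated (0.5 M ammonium thiocyanate, 20 min, 37°C), acetone-fixed and stained with FITC anti-IA mAb 2G9. IA+ cells were counted at ×400 in 10 fields/sample; 5–15 mice/group.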

O=[N+]([O-])c1ccc(F)c([N+](=O)[O-])c1 [DNFB, dinitrofluorobenzene]
reduction of epidermal Langerhans cell density: ~35%
